Test [1] deals with T1, Tyrosine-protein kinase Mer (Homo sapiens) (UniProt Q12866).
T1 sequence (whole entry): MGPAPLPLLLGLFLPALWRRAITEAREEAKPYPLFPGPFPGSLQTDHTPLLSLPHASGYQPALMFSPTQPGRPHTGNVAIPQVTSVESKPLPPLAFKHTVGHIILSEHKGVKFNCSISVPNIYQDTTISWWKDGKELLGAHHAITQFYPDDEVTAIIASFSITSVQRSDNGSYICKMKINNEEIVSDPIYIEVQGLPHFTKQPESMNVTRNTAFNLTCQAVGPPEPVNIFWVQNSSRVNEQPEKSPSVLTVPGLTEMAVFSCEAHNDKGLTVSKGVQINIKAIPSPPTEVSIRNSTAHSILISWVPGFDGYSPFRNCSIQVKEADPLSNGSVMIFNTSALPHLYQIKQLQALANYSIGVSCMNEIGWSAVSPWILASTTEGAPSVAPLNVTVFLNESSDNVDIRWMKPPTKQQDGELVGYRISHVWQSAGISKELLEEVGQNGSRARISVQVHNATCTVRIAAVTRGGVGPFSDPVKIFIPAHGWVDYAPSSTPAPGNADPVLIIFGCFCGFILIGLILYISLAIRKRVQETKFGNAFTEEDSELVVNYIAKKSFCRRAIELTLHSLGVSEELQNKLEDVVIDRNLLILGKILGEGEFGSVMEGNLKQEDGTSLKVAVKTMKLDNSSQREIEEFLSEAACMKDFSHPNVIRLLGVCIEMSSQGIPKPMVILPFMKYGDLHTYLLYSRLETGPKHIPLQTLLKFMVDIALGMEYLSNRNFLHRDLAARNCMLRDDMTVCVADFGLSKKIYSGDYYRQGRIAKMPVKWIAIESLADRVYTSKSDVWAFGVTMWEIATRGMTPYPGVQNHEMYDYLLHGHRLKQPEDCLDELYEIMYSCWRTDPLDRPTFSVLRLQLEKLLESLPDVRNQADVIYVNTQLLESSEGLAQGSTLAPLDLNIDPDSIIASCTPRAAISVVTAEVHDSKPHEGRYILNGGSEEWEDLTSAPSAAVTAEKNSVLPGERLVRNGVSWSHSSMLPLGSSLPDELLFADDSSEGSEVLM
The test is described as follows: Inhibition of MERTK (unknown origin) assessed as residual activity at 1000 nM by KINOMEscan analysis relative to control.

Test [2] addresses T2, Son of sevenless homolog 1 (Homo sapiens) (UniProt Q07889).
T2 sequence (whole entry): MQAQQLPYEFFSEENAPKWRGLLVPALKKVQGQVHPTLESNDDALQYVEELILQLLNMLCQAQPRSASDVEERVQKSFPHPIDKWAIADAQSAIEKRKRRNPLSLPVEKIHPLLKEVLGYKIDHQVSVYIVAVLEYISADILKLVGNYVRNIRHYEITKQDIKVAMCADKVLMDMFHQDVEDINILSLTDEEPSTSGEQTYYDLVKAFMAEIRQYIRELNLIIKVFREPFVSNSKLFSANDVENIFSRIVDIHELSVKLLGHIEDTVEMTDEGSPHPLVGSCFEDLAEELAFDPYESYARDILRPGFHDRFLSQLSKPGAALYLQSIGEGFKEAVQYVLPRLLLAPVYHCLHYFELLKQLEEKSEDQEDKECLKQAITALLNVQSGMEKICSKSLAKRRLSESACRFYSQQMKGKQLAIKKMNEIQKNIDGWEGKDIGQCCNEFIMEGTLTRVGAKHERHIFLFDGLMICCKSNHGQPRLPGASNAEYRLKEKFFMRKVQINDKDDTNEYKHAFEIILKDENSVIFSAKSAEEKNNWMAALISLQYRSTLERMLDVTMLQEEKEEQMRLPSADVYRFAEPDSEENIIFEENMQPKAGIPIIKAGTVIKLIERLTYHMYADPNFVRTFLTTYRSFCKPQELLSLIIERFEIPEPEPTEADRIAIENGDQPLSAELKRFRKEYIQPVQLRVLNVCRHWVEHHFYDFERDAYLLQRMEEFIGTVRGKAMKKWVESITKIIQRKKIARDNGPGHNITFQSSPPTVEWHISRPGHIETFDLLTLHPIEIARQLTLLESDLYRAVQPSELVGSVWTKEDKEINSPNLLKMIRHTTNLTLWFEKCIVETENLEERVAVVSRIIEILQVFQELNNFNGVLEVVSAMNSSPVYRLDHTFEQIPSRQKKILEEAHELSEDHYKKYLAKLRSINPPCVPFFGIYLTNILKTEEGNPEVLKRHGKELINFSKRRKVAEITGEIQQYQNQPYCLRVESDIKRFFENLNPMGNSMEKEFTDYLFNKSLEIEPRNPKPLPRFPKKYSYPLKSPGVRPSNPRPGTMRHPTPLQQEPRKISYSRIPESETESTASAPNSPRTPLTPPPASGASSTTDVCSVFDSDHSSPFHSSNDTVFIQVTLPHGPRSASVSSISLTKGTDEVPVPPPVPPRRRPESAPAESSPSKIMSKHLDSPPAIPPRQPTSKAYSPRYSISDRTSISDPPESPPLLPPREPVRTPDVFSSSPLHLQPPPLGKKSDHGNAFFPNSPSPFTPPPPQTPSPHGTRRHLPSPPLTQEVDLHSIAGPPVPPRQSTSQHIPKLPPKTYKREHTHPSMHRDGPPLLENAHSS
The test is described as follows: Binding affinity to N-terminal His10-tagged wild-type recombinant human SOS1 catalytic domain (564 to 1049 residues) expressed in Escherichia coli assessed as change in enthalpy by ITC analysis. The method, boiled down:
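SOS1cat was titrated into a solution of the test ligand. Integrated injection enthalpies were plotted against the protein-to-compound molar ratio and fitted to derive the thermodynamic binding parameters.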
For orientation: Isothermal titration calorimetry measures the heat released or taken up as one component is titrated into another.

Experimental findings from ChEMBL document CHEMBL5678818, “Discovery of potent SOS1 inhibitors that block RAS activation via disruption of the RAS-SOS1 interaction” (Proc Natl Acad Sci U S A, 2019) are described below.

Where “and” joins values, the source holds several entries; their conditions need not be identical. Identical values can stand only once.

Turning to `COc1cc2nc(C)nc(N[C@H](C)c3cccc(-c4cn[nH]c4)c3)c2cc1OC`, the Activity in test [1] came out at 55%. For the compound `COc1cc2ncnc(N[C@H](C)c3cccc4ccccc34)c2cc1OC`, the deltaH in test [2] was -59 kJ/mol. The Activity in test [1] was 96%. Turning to `CNCc1ccccc1-c1csc([C@@H](C)Nc2nc(C)nc3cc(OC)c(OC)cc23)c1` [BAY-293], the deltaH in test [2] is -67.4 kJ/mol and -74.9 kJ/mol.
